High-throughput results: PubChem, several laboratories
Rows were chosen to be rich in hits. Some 1.3% of all compounds tested hit in one or more screens of this group.
DDE Tn7 FP inh: inhibitors of Tn7 peptide binding to human fibrin DD(E) | inhibition, % at 8.3 µM | P02675 | 0.13% of 370,000 active | FP displacement of FITC-Tn7 peptide from fibrin DD(E); 0% = median of compound wells per plate;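 active means inhibition above the mean of compounds falling within the control limits plus 3 SD of them, cut at about 14% in these data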;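 further: 0% = plate median of compound wells and 100% = 10 µM Aha-Tn7 peptide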
Target sequence (P02675 whole entry, looked up): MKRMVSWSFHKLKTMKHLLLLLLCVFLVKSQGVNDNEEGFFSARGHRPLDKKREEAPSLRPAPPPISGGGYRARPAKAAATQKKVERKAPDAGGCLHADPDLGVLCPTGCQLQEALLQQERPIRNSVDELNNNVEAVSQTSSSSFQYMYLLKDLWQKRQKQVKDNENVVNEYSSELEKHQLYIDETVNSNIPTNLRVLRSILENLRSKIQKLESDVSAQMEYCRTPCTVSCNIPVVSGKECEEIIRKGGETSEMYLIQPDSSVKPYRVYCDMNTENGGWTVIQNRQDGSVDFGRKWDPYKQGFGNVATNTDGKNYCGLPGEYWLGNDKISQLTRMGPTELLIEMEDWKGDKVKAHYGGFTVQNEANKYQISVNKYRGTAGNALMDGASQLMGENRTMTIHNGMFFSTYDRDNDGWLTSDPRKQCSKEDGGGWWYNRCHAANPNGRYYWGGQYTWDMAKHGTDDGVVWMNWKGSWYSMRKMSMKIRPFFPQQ
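Also added: labelled Tn7 tracer, 0.1 µM; Assay system: human fibrin DD(E) protein; Amount: 2 µM fibrin DD(E); Schedule: 10 min compound pre-incubation, 3 h probe incubation at room temperature; Repeats: one replicate per compound; Read-out basis: percent inhibition; Measured by: fluorescence polarization of the labelled Tn7 tracer.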
aDG glyco up: increases alpha dystroglycan glycosylation; activation, % at 10 µM; Pro5-aDG cells, alpha-DG glycosylation AlphaScreen (IIH6); 0% Pro5, 100% B10-LARGE cell signal; 0.22% of 360,000 active;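 active means activation of at least 8% versus controls, or a plate z-score of at least 8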;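 further: Pro5 are CHO cells carrying HIG-tagged alpha-DG that lacks glycosylation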
Tn6 DDE FP: DD(E)-Tn6 binding inhibition, primary FP screen | Fibrin DD(E) TRITC-Tn6 fluorescence polarization displacement | AID 720509 | inhibition, % at 8.3 µM | P02675 | 0.21% of 370,000 active;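 active means inhibition above a per-campaign cutoff: mean of compounds within control limits plus 3 SD, cut at about 15% in these data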;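 further: 0% = median of all compound wells on the plate and 100% = blocking peptide control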
NRP1-CendR mod: modulators of CendR peptide binding to human neuropilin-1 | FAM-RPARPAR peptide binding to NRP-1, fluorescence polarization | inhibition, % at 25 µM | O14786 | 0.85% of 360,000 active;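 active means inhibition or corrected inhibition above about 18%, plus a signal ratio from 0.5 to 1.5, limit read from the data, passing the limit was not always enough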
aDG glyco conf: alpha-DG glycosylation activation, confirmation. shares compounds with aDG glyco up. Pro5-aDG cells, IIH6 AlphaLISA; scaled to LARGE-overexpressing B10 cells as 100%. activation, % at 10 µM (by protocol). 17% of 600 active. AID 651671;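 active means activation of at least 7% in one or more replicates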;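 further: cells exposed to compound for two days before detection; 0% = DMSO-treated Pro5 cells and 100% = DMSO-treated B10-LARGE cells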
Numbers without * were called inactive; x = no result shown.

SMILES	DDE Tn7 FP inh	aDG glyco up	Tn6 DDE FP	NRP1-CendR mod	aDG glyco conf
Cc1cccc(C)c1NC(=O)c1ccc(-n2cncn2)nc1	7.1	3.8*	-1.7	16.2	-0.6
COC(=O)[C@@]12C[C@@H](CC(=O)N3CCOCC3)C(=O)N(Cc3ccc4c(c3)OCO4)C1=CCC(C)(C)C2	6.0	0.1	1.5	-10.4	x
CN1CCCN(c2cc(-c3ccc4ccccc4c3)nc3ccnn23)CC1	-8.7	0.0	8.4	9.2	x
COc1cc(N)c2ncsc2c1	7.2	9.7*	0.7	6.9	0.9
Cc1ccc(-n2c(SCC(N)=O)nnc2-c2ccco2)cc1	-0.5	4.3*	9.4	1.9	1.5
Cc1nc2ccc3nc(NC(=O)c4ccc5c(c4)OCCO5)sc3c2s1	-6.8	7.7*	-1.6	-16.8	-0.9
CCOC(=O)c1sc(NC(=O)CSc2nnc(-c3ccco3)n2CC)c(C(=O)OCC)c1C	-2.0	0.0	-8.5	-9.3	x
Cc1cn([C@H]2C[C@H](O)[C@@H](/C=C/C(=O)NCCN3CCCCC3)O2)c(=O)[nH]c1=O	-1.6	-0.1	0.0	8.8	x
COCCn1c(SCC(=O)Nc2ccccc2OC)nc2ccccc2c1=O	0.8	0.1	-4.7	2.8	x
CC(C)(C)c1nnc(NC(=O)Nc2ccc(Cl)cc2)s1	2.5	2.2*	-1.7	0.8	0.0
Cc1cc(C)cc(N=Cc2[nH]c3ccc(Br)c(Cl)c3c2O)c1	-2.2	5.9*	-1.8	-65.4	-1.0
Cc1ccc(O)c(C(=O)c2cnc3c(c2)COc2ccccc2-3)c1	3.9	-0.1	-6.0	26.1*	x
Clc1ccc(CNCCCSc2ncccn2)cc1Cl	1.5	2.4*	6.2	5.2	-0.1
O=C(/C=C/c1ccc2c(c1)OCO2)N1CCN(c2ccc(Cl)cc2)CC1	1.2	15.0*	-6.6	1.5	1.1
O=C(O)c1ccc(N=N/C(=N\Nc2ccc(C(=O)O)cc2)c2ccccc2)cc1	0.0	-0.2	9.0	34.5*	x
CC(=O)Nc1sc2c(c1-c1nc3ccccc3s1)CCN(C(C)C)C2	x	0.3	x	143.7	x
Cc1cc2ccccc2n1CCNC(=O)C1CC1	-9.0	7.8*	5.4	6.5	-0.1
NC(=S)N/N=C/c1coc2c(ccc3ccccc32)c1=O	2.8	9.0*	8.1	1.3	0.4
OC1(c2ccc(OC(F)F)cc2)CSC(=Nc2cccnc2)N1C1CC1 (configuration not stated)	-6.7	6.9*	-4.3	-5.3	0.2
CC(CCCN(C)C)C(Cc1ccccc1)c1ccccc1 (configuration not stated)	0.2	0.2	-2.1	-2.2	x
NS(=O)(=O)c1ccc(N/N=C/c2cn(-c3ccccc3)nc2-c2cccs2)c([N+](=O)[O-])c1	4.6	-0.9	-0.8	-9.0	x
O=S(=O)(c1ccc(Br)cc1Cl)N1CCN(CCO)CC1	9.6	-0.2	-0.3	3.5	x
COC(=O)C1=C(C)N(Cc2ccc(C(F)(F)F)cc2)C(=NCc2ccccc2C(F)(F)F)NC1c1ccc(Cl)cc1 (configuration not stated)	-2.9	x	-4.1	x	x
COCCCNC1=C(Cl)C(=O)c2ccccc2C1=O	0.9	3.2	-4.7	4.2	x
O=C(NCc1ccccc1)[C@H]1CCCN1C(=O)[C@H]1CCCN1C(=O)c1ccc(F)cc1F	-6.5	x	-1.3	x	x
SMILES	DDE Tn7 FP inh	aDG glyco up	Tn6 DDE FP	NRP1-CendR mod	aDG glyco conf
N#Cc1cc2ccc(N3CCOCC3)cc2cc1C#N	-7.3	6.8*	2.6	20.2	2.2
COc1ccc(NC(C)C(=O)N/N=C/c2ccc([N+](=O)[O-])s2)cc1 (configuration not stated)	-1.1	9.7*	-0.7	-6.5	3.4
COc1cc(NC(=S)N2CCN(S(=O)(=O)c3ccc(F)cc3)CC2)cc(OC)c1	-2.9	13.7*	-2.1	10.3	1.4
CCC(C)NS(=O)(=O)c1ccc(S(=O)(=O)N(CC(=O)Nc2ccccc2)Cc2ccco2)cc1 (configuration not stated)	3.5	0.1	-1.9	-4.8	x
CC1CCCN(CCCNC(=O)c2nn(C)c3c2CSc2ccccc2-3)C1 (configuration not stated)	0.9	6.3*	-2.7	-1.6	9.0*
Nc1nc(-c2cccnc2)nn1S(=O)(=O)c1ccccc1	-4.0	7.2*	9.6	10.7	0.1
O=C(/C=C/c1ccco1)Nc1ccc(-c2nc3ccccc3[nH]2)cc1	-6.6	5.0*	5.6	0.2	-1.1
CCOC(=O)c1ccc(NC(=S)N2CCN(C)CC2)cc1	0.6	6.9*	-4.3	-1.0	-0.8
C/C(=N\Nc1ccc(S(=O)(=O)N2CCOCC2)cc1[N+](=O)[O-])C(C)C	-2.9	-0.4	-14.4	3.8	x
CCCCNC(=O)C(NC(=O)c1ccc2c(c1)OCO2)C(=O)c1ccccc1 (configuration not stated)	-4.8	0.1	0.0	5.1	x
O=C(COc1ccc(Cl)cc1)Nc1cccc(-c2ccc3nncn3n2)c1	1.8	3.5*	0.6	-6.8	-0.1
Nn1c(SCC(=O)Nc2ccc(C(=O)O)cc2)nnc1-c1ccco1	-4.4	x	10.3	x	x
Cn1c(CN2CCCCC2)nc2cc(NC(=O)c3ccccc3Cl)ccc21	-2.7	0.4	-6.0	-15.3	x
COc1cccc(C(=O)Nc2cccc(C(C)=O)c2)c1	0.7	-0.2	1.5	-11.8	x
C[C@@H]1C=CCCO[C@]12C(=O)N(Cc1ccc(Br)cc1)c1ccccc12	-2.3	x	-1.1	x	x
CCOC(=O)c1c(C)[nH]c(C(=O)OCc2ccccc2)c1C	0.2	0.0	4.5	2.8	x
O=C(c1cc(COc2ccc3ncccc3c2)on1)N1CCC[C@H]1CO	-5.0	5.5*	-5.0	10.4	0.4
Cc1ccccc1Cn1cc(COC(=O)N(C)Cc2ccccc2)nn1	5.8	x	5.1	x	x
CCOC(=O)N1CCN(C(=O)c2cc(COc3ccc4ncccc4c3)on2)CC1	0.1	7.8*	2.5	-3.3	1.2
CC1(C)OC(=O)NC1c1ccccc1 (configuration not stated)	-0.6	0.3	-2.7	-14.4	x
CC1CC(C)CN(CCOCCSc2ccccc2)C1 (configuration not stated)	0.8	0.2	-1.8	-0.1	x
CC1(C)CC(=O)C=C(c2ccccc2-c2ccc(S(C)(=O)=O)cc2)C1=O	-0.3	5.6*	8.4	2.2	-1.2
COc1ccccc1OCC(=O)NCc1ccco1	3.0	-0.1	-4.9	-3.7	x
Cc1ccc(C)c(N2CCN(CCCNC(=O)Cn3cccc3C(=O)c3ccccc3)CC2)c1	-6.5	10.5*	-6.8	6.6	3.0
CCOC(=O)c1c2c3c(cccc3[nH]c1=O)C(=O)c1ccccc1-2	2.4	-0.2	2.9	-7.3	x
COc1ccc(CCNC(=O)c2cc3c(=O)n4ccccc4nc3n(CCN3CCOCC3)c2=N)cc1	1.1	8.1*	1.0	-1.6	0.5
Cc1ccc(C(=O)N2O[C@]34C=C[C@]25C[C@@H](O)CC[C@]5(C)C3CC[C@]2(C)[C@@H]([C@H](C)/C=C/[C@H](C)C(C)C)CC[C@H]24)cc1 (some centres not stated)	-5.1	x	-7.8	x	x
